According to ChEMBL document CHEMBL3091404, “Isoquinoline derivatives as potent CRTH2 antagonists: design, synthesis and SAR” (Bioorg Med Chem, 2013):

Tests used:
[1] = molecular target: T1, Prostaglandin D2 receptor 2 (Homo sapiens, UniProt Q9Y5Y4); assay: Displacement of [3H]PGD2 from human CRTH2 transfected in CHO cells by liquid scintillation counting analysis; type: cell-based
T1 sequence (Q9Y5Y4 whole entry): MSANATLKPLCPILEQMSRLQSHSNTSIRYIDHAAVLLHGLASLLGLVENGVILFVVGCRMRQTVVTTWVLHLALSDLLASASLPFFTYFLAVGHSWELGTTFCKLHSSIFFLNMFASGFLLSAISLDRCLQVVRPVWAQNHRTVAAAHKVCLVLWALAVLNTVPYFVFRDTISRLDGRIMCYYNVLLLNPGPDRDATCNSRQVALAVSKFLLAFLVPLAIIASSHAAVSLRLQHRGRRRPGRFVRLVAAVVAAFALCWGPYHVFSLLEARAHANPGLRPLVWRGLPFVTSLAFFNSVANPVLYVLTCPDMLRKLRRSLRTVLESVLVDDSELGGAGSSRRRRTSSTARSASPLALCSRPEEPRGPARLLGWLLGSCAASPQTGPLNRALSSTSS
In short: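 Transfected cells washed and suspended in HBSS with 10 mM HEPES pH 7.3 (2 × 10⁵ cells/100 µl), incubated with 5 nM ³H-PGD₂ for 60 min on ice. Vacuum filtration through GF/C glass fiber filters, four washes with ice-cold PBS containing 0.1% BSA. IC₅₀ from ten-point half-log concentration–response curves, mean of two or more independent experiments.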

[2] = molecular target: T1, Prostaglandin D2 receptor 2; assay: Antagonist activity at human CRTH2 transfected in human KB8 cells assessed as inhibition of PGD2-induced increase in intracellular Ca2+ by fluo-4AM dye-based assay; type: functional, cell-based
In short: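 Cells loaded with 1 µM Fluo-4 AM for 30 min at 37 °C in the dark, washed, resuspended in HBSS with 10 mM HEPES pH 7.3 and 1 mM CaCl₂ (2 × 10⁵ cells/100 µl). Compound added with 100 nM PGD₂; [Ca²⁺]i rise read on FDSS6000. IC₅₀ from ten-point half-log concentration–response curves, mean of two or more independent experiments.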

[3] = Antagonist activity at CRTH2 in human TH2 cells assessed as inhibition of PGD2-induced chemotaxis after 1 hr by hemocytometry

Row | IC50 [1] | IC50 [2] | IC50 [3] | SMILES
1 | 0.322 µM | > 1 µM |  | O=C(O)Cc1cnc(C(=O)c2ccc(NC(=O)c3cccnn3)cc2)c2ccccc12
2 | 0.0099 µM | 0.028 µM |  | O=C(O)Cc1cnc(C(=O)c2ccc(NC(=O)c3ccc([N+](=O)[O-])cc3)cc2)c2ccccc12
3 | 0.018 µM | 0.014 µM |  | O=C(O)Cc1cnc(C(=O)c2ccc(NC(=O)c3ccc(-c4ccccc4)cc3)cc2)c2ccccc12
4 | 0.0082 µM | 0.038 µM |  | O=C(O)Cc1cnc(C(=O)c2ccc(C(=O)Nc3ccc(Cl)cc3)cc2)c2ccccc12
5 | 0.0052 µM | 0.018 µM |  | Cc1ccc(C(=O)Nc2ccc(C(=O)c3ncc(CC(=O)O)c4ccccc34)cc2)cc1
6 |  | > 1 µM |  | CC(C)(C(=O)O)c1cnc(C(=O)c2ccc(C(=O)NCCc3ccc(Cl)cc3)cc2)c2ccccc12
7 |  | 0.01 µM |  | O=C(O)Cc1cnc(C(=O)c2ccc(NC(=O)c3ccc4ccccc4c3)cc2)c2ccccc12
8 | 0.021 µM | 0.097 µM |  | O=C(O)Cc1cnc(C(=O)c2ccc(NC(=O)CC34CC5CC(CC(C5)C3)C4)cc2)c2ccccc12
9 |  | 0.0097 µM |  | O=C(O)Cc1cnc(C(=O)c2ccc(NC(=O)c3cccc(Cl)c3)cc2)c2ccccc12
10 | 0.013 µM | 0.036 µM |  | O=C(O)Cc1cnc(C(=O)c2ccc(NC(=O)Nc3ccc(Cl)c(Cl)c3)cc2)c2ccccc12
11 |  | 0.018 µM |  | O=C(O)Cc1cnc(C(=O)c2ccc(NC(=O)CCc3ccc(Cl)c(Cl)c3)cc2)c2ccccc12
12 | 0.0067 µM | 0.0052 µM |  | O=C(O)Cc1cnc(C(=O)c2ccc(NC(=O)OCc3ccc(Cl)c(Cl)c3)cc2)c2ccccc12
13 | 0.0078 µM | > 1 µM |  | N#Cc1ccc(C(=O)Nc2ccc(C(=O)c3ncc(CC(=O)O)c4ccccc34)cc2)cc1
14 |  | > 1 µM |  | O=C(O)Cc1cnc(C(=O)c2ccc(NC(=O)c3ccccc3Cl)cc2)c2ccccc12
15 |  | 0.013 µM |  | O=C(O)Cc1cnc(C(=O)c2ccc(C(=O)Nc3ccc(Cl)c(Cl)c3)cc2)c2ccccc12
16 | 0.4 µM | > 1 µM |  | O=C(O)Cc1cnc(C(=O)c2ccc(NC(=O)C3CCOCC3)cc2)c2ccccc12
17 |  | 0.013 µM | 0.023 µM | O=C(O)Cc1cnc(C(=O)c2ccc(NC(=O)c3ccc(Cl)c(Cl)c3)cc2)c2ccccc12
18 | 0.031 µM | 0.35 µM |  | O=C(O)Cc1cnc(C(=O)c2ccc(NC(=O)c3cccc4ccccc34)cc2)c2ccccc12

The next lines start with the molecule.

Row | SMILES | IC50 [1] | IC50 [2] | IC50 [3]
19 | O=C(O)Cc1cnc(C(=O)c2ccc(NC(=O)CC3CCCCC3)cc2)c2ccccc12 | 0.02 µM | 0.22 µM | 
20 | O=C(O)Cc1cnc(C(=O)c2ccc(NC(=O)c3ccccn3)cc2)c2ccccc12 | 0.048 µM |  | 
21 | O=C(O)Cc1cnc(C(=O)c2ccc(NC(=O)c3ccc(Oc4ccccc4)cc3)cc2)c2ccccc12 | 0.014 µM | 0.12 µM | 
22 | COc1ccc(C(=O)Nc2ccc(C(=O)c3ncc(CC(=O)O)c4ccccc34)cc2)cc1 |  | 0.017 µM | 
23 | O=C(O)Cc1cnc(C(=O)c2ccc(C(=O)NCCc3ccc(Cl)cc3)cc2)c2ccccc12 |  | 0.012 µM | 
24 | O=C(O)Cc1cnc(C(=O)c2ccc(NC(=O)C3CC3)cc2)c2ccccc12 | 0.05 µM |  | 
25 | O=C(O)Cc1cnc(C(=O)c2ccc(NC(=O)c3ccc(Cl)cc3)cc2)c2ccccc12 |  | 0.0091 µM | 
26 | O=C(O)Cc1cnc(C(=O)c2ccc(OCCc3ccc(Cl)cc3)cc2)c2ccccc12 | 0.012 µM | 0.13 µM | 
27 | O=C(O)Cc1cnc(C(=O)c2ccc(C(=O)NCCc3ccc(Cl)c(Cl)c3)cc2)c2ccccc12 | 0.0037 µM | 0.018 µM | 
28 | O=C(O)Cc1cnc(C(=O)c2ccc(NCc3ccc(Cl)c(Cl)c3)cc2)c2ccccc12 |  | 0.043 µM | 
29 | O=C(O)Cc1cnc(C(=O)c2ccc(NC(=O)c3cc4ccccc4o3)cc2)c2ccccc12 | 0.0038 µM | 0.0074 µM | 
30 | O=C(O)Cc1cnc(C(=O)c2ccc(NC(=O)Cc3ccc(Cl)c(Cl)c3)cc2)c2ccccc12 | 0.015 µM | 0.03 µM | 
31 | O=C(O)Cc1cnc(C(=O)c2ccc(NC(=O)c3cscn3)cc2)c2ccccc12 | 0.067 µM | > 1 µM | 
32 | O=C(O)Cc1cnc(C(=O)c2ccc(NC(=O)c3ccncc3)cc2)c2ccccc12 |  | > 1 µM | 
33 | O=C(O)Cc1cnc(C(=O)c2ccc(NC(=O)c3cc4ccccc4[nH]3)cc2)c2ccccc12 |  | 0.0042 µM | 
34 | CN(C)c1ccc(C(=O)Nc2ccc(C(=O)c3ncc(CC(=O)O)c4ccccc34)cc2)cc1 | 0.0062 µM | 0.013 µM | 
35 | O=C(O)Cc1cnc(C(=O)c2ccc(OCCCc3ccc(Cl)cc3)cc2)c2ccccc12 | 0.011 µM | 0.085 µM | 
36 | O=C(O)COc1cnc(C(=O)c2ccc(C(=O)NCCc3ccc(Cl)cc3)cc2)c2ccccc12 |  | 0.1 µM | 
37 | O=C(O)Cc1cnc(C(=O)c2ccc(NC(=O)C3CCCCC3)cc2)c2ccccc12 |  | 0.27 µM | 
38 | O=C(O)Cc1cnc(C(=O)c2ccc(NC(=O)c3ccc(OC(F)(F)F)cc3)cc2)c2ccccc12 | 0.011 µM | 0.0087 µM | 
